Published values gathered from unrelated publications.
Lines come from different studies, so protocols differ.
ABL1 Y253F: Tyrosine-protein kinase ABL1 (ABL1, Homo sapiens, UniProt P00519, Y253F)

SMILES	target	test	conditions	endpoint	value
Cc1ccc(Nc2nccc(N(C)c3ccc4c(C)n(C)nc4c3)n2)cc1S(N)(=O)=O	cAMP-dependent protein kinase catalytic subunit alpha (PRKACA, Bos taurus, UniProt P00517)	enzyme activity, inhibitor	10 µM	inhibition	-19%
Oc1cccc(Nc2nc(-c3ccc(F)cc3F)cs2)c1	Androgen receptor (AR, Homo sapiens, UniProt P10275)	cell-free assay	10 µM	inhibition	26.5%
Cc1ccc(C(=O)Nc2ccc(CN3CCN(C)CC3)c(C(F)(F)F)c2)cc1C#Cc1cnc2cccnn12	Serine/threonine-protein kinase Nek10 (NEK10, Homo sapiens, UniProt Q6ZWH5)	enzyme activity, inhibitor	23.5 nM	remaining activity	100%
C[S+]([O-])c1ccc(-c2nc(-c3ccncc3)c(-c3ccc(F)cc3)[nH]2)cc1 (stereo not shown)	Histone acetyltransferase p300 (EP300, Homo sapiens, UniProt Q09472)	thermal stability, DSF	10 µM	ΔTm	0.35 °C
c1ccc([C@H]2O[C@H]2c2ccccc2)cc1	Epoxide hydrolase 1 (EPHX1, Homo sapiens, UniProt P07099)	enzyme activity, substrate	pH 9	Km	141 µM
CN(C)C1CCN(CC#Cc2nn(C3CCCC3)c3nc(NCc4ccccc4)ncc23)C1 (stereo not shown)	Misshapen-like kinase 1 (MINK1, Homo sapiens, UniProt Q8N4C8)	enzyme activity, inhibitor, FRET	10 µM	inhibition	55%
Nc1ncnc2occ(-c3ccc(NC(=O)Nc4cc(C(F)(F)F)ccc4F)cc3)c12	Serine/threonine-protein kinase RIO1 (RIOK1, Homo sapiens, UniProt Q9BRS2)	cell-free assay, inhibitor	20 µM	remaining signal	89%
O=C(c1ccc(F)cc1)N(Cc1ccccc1)C1CCCCC1	Delta-type opioid receptor (OPRD1, Homo sapiens, UniProt P41143)	ligand displacement	10 µM	inhibition	0%
Cc1cnc(NC2CCOCC2)nc1-n1cnc(C(=O)NC(CN)c2cc(F)cc(Cl)c2)c1 (stereo not shown)	ABL1 Y253F	enzyme activity, inhibitor, radiometric	1 µM	remaining activity	102%
COc1cc(-c2cc(-c3ccc(N4CCNCC4)cc3)cnc2N)cc(OC)c1OC	ABL1 Y253F	enzyme activity, inhibitor	1 µM	inhibition	95%
O=c1c(O)cccc2cc(O)c(O)c(O)c12	N-lysine methyltransferase KMT5A (KMT5A, Homo sapiens, UniProt Q9NQR1)	cell-free assay	10 µM	inhibition	7%
Nc1ncnc2c1ncn2[C@@H]1O[C@H](CSCC[C@H](N)C(=O)O)[C@@H](O)[C@H]1O	Protein arginine N-methyltransferase 6 (PRMT6, Homo sapiens, UniProt Q96LA8)	thermal stability, DSF	100 µM	ΔTm	8.4 °C
Cc1cc(NC(=O)c2cccc3cc(-c4cccc5[nH]nc(N)c45)ccc23)ccc1F	Tyrosine-protein kinase ABL1 (ABL1, Homo sapiens, UniProt P00519, H396P)	enzyme activity, inhibitor	0.1 µM	activity vs control	97%
